In ChEMBL document CHEMBL1649090, “Discovery of (7R)-14-cyclohexyl-7-{[2-(dimethylamino)ethyl](methyl) amino}-7,8-dihydro-6H-indolo[1,2-e][1,5]benzoxazocine-11-carboxylic acid (MK-3281), a potent and orally bioavailable finger-loop inhibitor of the hepatitis C virus NS5B polymerase” (J Med Chem, 2011):

Test: Volume of distribution at steady state in rhesus monkey at 2 mg/kg, iv and 4 mg/kg, po
Format: ADME, organism-based, Macaca mulatta
Conditions: in vivo, read-out: Vdss
Summary of the method: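 Single iv and single oral doses, given as the bis-HCl salt, in rat, dog and rhesus, n = 3 per species (dog oral n = 2). The iv vehicle was DMSO/PEG400/water 20%/60%/20%. Oral vehicle was PEG400 for rat and dog and PEG400/water 70%/30% for rhesus. Values are mean ± SD.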

Structure (SMILES): CN(C)CCN(C)[C@H]1COc2ccccc2-c2c(C3CCCCC3)c3ccc(C(=O)O)cc3n2C1 [MK-3281]
- Vd: 2.2 L/kg
